Drawing on ChEMBL document CHEMBL4177749, “A Synthetic Dual Drug Sideromycin Induces Gram-Negative Bacteria To Commit Suicide with a Gram-Positive Antibiotic” (J Med Chem, 2018), this text covers MIC and Drug metabolism for nine molecules.

Data set [1] has as its system Acinetobacter baumannii. The data set can be described thus: Antibacterial activity against Acinetobacter baumannii ATCC 17978 after 18 hrs by broth microdilution method. As to conditions: ATCC 17978, 18 h. Type of data set: functional.
The subject of data set [2] is Acinetobacter baumannii. The data set can be described thus: Antibacterial activity against Acinetobacter baumannii ATCC 17978 transfected with pNT255 after 18 hrs by broth microdilution method. Format: functional. As to conditions: ATCC 17978, 18 h.
In data set [3] the test system is Acinetobacter baumannii. Briefly: Antibacterial activity against Acinetobacter baumannii ATCC 17978 transfected with pNT255:ADC-1 after 18 hrs by broth microdilution method. Format: functional. As to conditions: ATCC 17978, 18 h.
Data set [4] relates to Acinetobacter baumannii. Briefly: Antibacterial activity against Acinetobacter baumannii ATCC 17961 clinical isolate after 18 hrs by broth microdilution method. Format: functional. As to conditions: ATCC 17961, 18 h.
In data set [5] the test system is Acinetobacter baumannii. Briefly: Antibacterial activity against Acinetobacter baumannii ATCC BAA 1793 clinical isolate after 18 hrs by broth microdilution method. Type of data set: functional. As to conditions: ATCC BAA 1793, 18 h.
For data set [6], the system named is Acinetobacter baumannii. Briefly: Antibacterial activity against Acinetobacter baumannii ATCC BAA 1797 clinical isolate after 18 hrs by broth microdilution method. Format: functional. As to conditions: ATCC BAA 1797, 18 h.
Data set [7] deals with Acinetobacter baumannii. The data set can be described thus: Antibacterial activity against Acinetobacter baumannii ATCC BAA 1800 clinical isolate after 18 hrs by broth microdilution method. Format: functional. As to conditions: ATCC BAA 1800, 18 h.
The test system of another data set is Escherichia coli. Briefly: Antibacterial activity against Escherichia coli DC0 after 18 hrs by broth microdilution method. Type of data set: functional. As to conditions: DC0, 18 h.
The test system of data set [8] is Pseudomonas aeruginosa. Briefly: Antibacterial activity against wild type Pseudomonas aeruginosa KW799 after 18 hrs by broth microdilution method. Type of data set: functional. As to conditions: KW799, 18 h.
Another data set deals with Beta-lactamase (Acinetobacter baumannii, UniProt Q9L4R5). The data set can be described thus: Drug metabolism assessed as Acinetobacter baumannii ADC-1-mediated (S)-N-((3-(3-Fluoro-4-(4-glycylpiperazin-1-yl)phenyl)-2-oxooxazolidin-5-yl)methyl)acetamide release at 20 uM after 40 mins by LC/MS method. Format: ADME. The gist of the method: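 Purified ADC-1 β-lactamase (expressed as described earlier) […] with 20 μM conjugate in 50 mM sodium phosphate, pH 7.4, 1% DMSO final, room temperature, 40 min. Release of the oxazolidinone followed by LC/MS. Controls run under the same conditions: conjugate alone (20 μM) and enzyme alone (1 μM).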

Data set [9] concerns Pseudomonas aeruginosa. The data set can be described thus: Antibacterial activity against Pseudomonas aeruginosa by broth microdilution method. Type of data set: functional.
Data set [10] relates to Pseudomonas aeruginosa. Briefly: Antibacterial activity against Pseudomonas aeruginosa ATCC 27853 by broth microdilution method. Format: functional.
Data set [11] concerns Pseudomonas aeruginosa. Briefly: Antibacterial activity against Pseudomonas aeruginosa PAO1 ATCC […] by broth microdilution method. Type of data set: functional.

In brackets after ≈: the same amount, converted by molar mass.

Take `CC(=O)OCC1=C(C(=O)O)N2C(=O)[C@@H](NC(=O)C(NC(=O)CN(CCCCNC(=O)c3cccc(O)c3O)C(=O)c3cccc(O)c3O)c3ccccc3)[C@H]2SC1` (stereo partly specified): the MIC is 0.4 µM (≈ 0.322 µg/mL) in the data set with Acinetobacter baumannii [1]; 0.4 µM (≈ 0.322 µg/mL) against Acinetobacter baumannii [2]; above 50 µM with Acinetobacter baumannii [3]; 0.8 µM (≈ 0.645 µg/mL) with Acinetobacter baumannii [4]; 12.5 µM (≈ 10.1 µg/mL) against Acinetobacter baumannii [5]; above 50 µM against Acinetobacter baumannii [6]. The MIC against Acinetobacter baumannii [7] was 25 µM (≈ 20.1 µg/mL); against Escherichia coli, below 0.025 µM; with Pseudomonas aeruginosa [8], 0.4 µM (≈ 0.322 µg/mL).
Regarding `CC(=O)NC[C@H]1CN(c2ccc(N3CCN(C(=O)CNC(=O)OCC4=C(C(=O)O)N5C(=O)[C@@H](NC(=O)C(NC(=O)CN(CCCCNC(=O)c6cccc(O)c6O)C(=O)c6cccc(O)c6O)c6ccccc6)[C@H]5SC4)CC3)c(F)c2)C(=O)O1` (stereo partly specified), the Drug metabolism result at Beta-lactamase is recorded as “Metabolite_Detected”. Moreover, the MIC against Acinetobacter baumannii [1] was 0.4 µM (≈ 0.473 µg/mL); in the data set on Acinetobacter baumannii [2], 0.4 µM (≈ 0.473 µg/mL); in the data set on Acinetobacter baumannii [3] it was 6 µM (≈ 7.1 µg/mL); with Acinetobacter baumannii [4] it was 0.8 µM (≈ 0.947 µg/mL); with Acinetobacter baumannii [5], 0.8 to 16 µM (≈ 0.947 to 18.9 µg/mL); in the data set with Acinetobacter baumannii [6] it was 6.25 µM (≈ 7.39 µg/mL). In addition, the MIC is 0.8 µM (≈ 0.947 µg/mL) against Acinetobacter baumannii [7], below 0.025 µM in the data set with Escherichia coli and 0.2 to 0.4 µM (≈ 0.237 to 0.473 µg/mL) in the data set with Pseudomonas aeruginosa [8].
With `CC(=O)Oc1cccc(C(=O)NCCCCN(CC(=O)N[C@@H](C(=O)N[C@@H]2C(=O)N3[C@@H]2SC(C)(C)[C@@H]3C(=O)O)c2ccc(O)cc2)C(=O)c2cccc(OC(C)=O)c2OC(C)=O)c1OC(C)=O`, the MIC in the data set on Pseudomonas aeruginosa [9] was 0.02 to 0.16 µM (≈ 0.0187 to 0.149 µg/mL).
`CC(=O)OCC1=C(C(=O)O)N2C(=O)[C@@H](NC(=O)C(N)c3ccccc3)[C@H]2SC1` (stereo partly specified): the minimum inhibitory concentration (MIC) against Acinetobacter baumannii [1], against Acinetobacter baumannii [2], against Acinetobacter baumannii [3], against Acinetobacter baumannii [4], in the data set on Acinetobacter baumannii [5] and with Acinetobacter baumannii [6] was above 50 µM throughout. The MIC against Acinetobacter baumannii [7] was above 50 µM; in the data set with Escherichia coli, 50 µM (≈ 20.3 µg/mL); in the data set with Pseudomonas aeruginosa [8] it was above 50 µM.
Turning to `CC(=O)NC[C@H]1CN(c2ccc(N3CCN(C(=O)CO)CC3)c(F)c2)C(=O)O1` [EPEREZOLID], the MIC against Acinetobacter baumannii [1], in the data set with Acinetobacter baumannii [2] and against Acinetobacter baumannii [3] was above 50 µM each time.
With `CC(=O)NC[C@H]1CN(c2ccc(N3CCN(C(=O)CN)CC3)c(F)c2)C(=O)O1`, the MIC in the data set on Acinetobacter baumannii [1] is above 500 µM; against Acinetobacter baumannii [2], above 500 µM; against Acinetobacter baumannii [3], above 500 µM; in the data set on Acinetobacter baumannii [4], above 50 µM; in the data set on Acinetobacter baumannii [5], above 50 µM; in the data set on Acinetobacter baumannii [6], above 50 µM. Besides, the MIC in the data set with Acinetobacter baumannii [7], with Escherichia coli and in the data set with Pseudomonas aeruginosa [8] was above 50 µM each time.
Take `CC(=O)NC[C@H]1CN(c2ccc(N3CCN(C(=O)CNC(=O)CN(CCCCNC(=O)c4cccc(O)c4O)C(=O)c4cccc(O)c4O)CC3)c(F)c2)C(=O)O1`: the MIC against Acinetobacter baumannii [1], against Acinetobacter baumannii [2], in the data set on Acinetobacter baumannii [3], in the data set with Acinetobacter baumannii [4], with Acinetobacter baumannii [5] and in the data set on Acinetobacter baumannii [6] was above 50 µM throughout. The MIC in the data set with Acinetobacter baumannii [7], with Escherichia coli and with Pseudomonas aeruginosa [8] was above 50 µM in each case.
On to `CC(=O)NC[C@H]1CN(c2ccc(N3CCN(C(=O)CNC(=O)OCC4=C(C(=O)O)N5C(=O)[C@@H](NC(=O)C(N)c6ccccc6)[C@H]5SC4)CC3)c(F)c2)C(=O)O1` (stereo partly specified), for which the minimum inhibitory concentration (MIC) against Acinetobacter baumannii [1], in the data set with Acinetobacter baumannii [2], in the data set with Acinetobacter baumannii [3], with Acinetobacter baumannii [4], with Acinetobacter baumannii [5] and against Acinetobacter baumannii [6] was above 50 µM each time. The MIC against Acinetobacter baumannii [7], in the data set with Escherichia coli and against Pseudomonas aeruginosa [8] was above 50 µM in each case.
Consider `CC(O)C(NCC(=O)NC(=O)C(CCCNC(=O)CCCCCCCCC(=O)NC(C(=O)N[C@@H]1C(=O)N2[C@@H]1SC(C)(C)[C@@H]2C(=O)O)c1ccccc1)NC(=O)C(CCCN(O)C=O)NC(=O)C(CO)NC(=O)C1CCN=C2C(NC(=O)CCC(N)=O)=Cc3cc(O)c(O)cc3N21)C(=O)NC(CO)C(=O)NC1CCCN(O)C1=O` (stereo partly specified), for which the MIC was 0.024 µM (≈ 0.0386 µg/mL) in the data set with Pseudomonas aeruginosa [10] and above 100 µM in the data set on Pseudomonas aeruginosa [11].
